From ChEMBL document CHEMBL2157880, “Synthesis, antimycobacterial and antibacterial activity of ciprofloxacin derivatives containing a N-substituted benzyl moiety” (2012)
In brackets after ≈: the same amount, converted by molar mass.

Columns and labels:
Type in all cases: functional
[1] = test system: Klebsiella pneumoniae; test: Antibacterial activity against Klebsiella pneumoniae 10-4 after 18 to 24 hrs by NCCLS method
In short: (§1)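 Standard NCCLS (M100-S11) MIC testing against Gram-positive and Gram-negative strains. Plates were incubated at 35 °C for 18–24 h. The MIC was read as the lowest concentration giving complete inhibition of visible bacterial growth.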

[2] = test system: Enterococcus faecalis; test: Antibacterial activity against Enterococcus faecalis 10-6 after 18 to 24 hrs by NCCLS method; in short: as §1
[3] = test system: Staphylococcus aureus; test: Antibacterial activity against methicillin-resistant Staphylococcus aureus 10-11 after 18 to 24 hrs by NCCLS method
In short: (§2)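 Incubated at 35 °C for 18–24 h under NCCLS (M100-S11) standards. MIC was read as the lowest concentration giving complete inhibition of visible bacterial growth.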

[4] = test system: Staphylococcus aureus; test: Antibacterial activity against methicillin-resistant Staphylococcus aureus 10-15 after 18 to 24 hrs by NCCLS method; in short: as §2
[5] = test system: Escherichia coli; test: Antibacterial activity against Escherichia coli ATCC 25922 after 18 to 24 hrs by NCCLS method; in short: as §1
[6] = test system: Escherichia coli; test: Antibacterial activity against Escherichia coli 10-2 after 18 to 24 hrs by NCCLS method; in short: as §1
[7] = test system: Escherichia coli; test: Antibacterial activity against extended spectrum beta-lactamases producing Escherichia coli 10-4 after 18 to 24 hrs by NCCLS method; in short: as §1
[8] = test system: Klebsiella pneumoniae; test: Antibacterial activity against extended spectrum beta-lactamases producing Klebsiella pneumoniae 10-2 after 18 to 24 hrs by NCCLS method; in short: as §1
[9] = test system: Enterococcus faecium; test: Antibacterial activity against Enterococcus faecium 10-6 after 18 to 24 hrs by NCCLS method; in short: as §1
[10] = test system: Pseudomonas aeruginosa; test: Antibacterial activity against Pseudomonas aeruginosa 10-5 after 18 to 24 hrs by NCCLS method; in short: as §1
[11] = test system: Staphylococcus epidermidis; test: Antibacterial activity against methicillin-sensitive Staphylococcus epidermidis 10-11 after 18 to 24 hrs by NCCLS method; in short: as §1
[12] = test system: Klebsiella pneumoniae; test: Antibacterial activity against Klebsiella pneumoniae 10-3 after 18 to 24 hrs by NCCLS method; in short: as §1
[13] = test system: Escherichia coli; test: Antibacterial activity against extended spectrum beta-lactamases producing Escherichia coli 10-2 after 18 to 24 hrs by NCCLS method; in short: as §1
[14] = test system: Pseudomonas aeruginosa; test: Antibacterial activity against Pseudomonas aeruginosa 10-15 after 18 to 24 hrs by NCCLS method; in short: as §1
[15] = test system: Staphylococcus aureus; test: Antibacterial activity against Staphylococcus aureus ATCC 2592 after 18 to 24 hrs by NCCLS method; in short: as §1
[16] = test system: Staphylococcus aureus; test: Antibacterial activity against methicillin-sensitive Staphylococcus aureus 10-14 after 18 to 24 hrs by NCCLS method; in short: as §1
[17] = test system: Klebsiella pneumoniae; test: Antibacterial activity against Klebsiella pneumoniae 10-2 after 18 to 24 hrs by NCCLS method; in short: as §1
[18] = test system: Klebsiella pneumoniae; test: Antibacterial activity against extended spectrum beta-lactamases producing Klebsiella pneumoniae 10-3 after 18 to 24 hrs by NCCLS method; in short: as §1
[19] = test system: Pseudomonas aeruginosa; test: Antibacterial activity against Pseudomonas aeruginosa 10-9 after 18 to 24 hrs by NCCLS method; in short: as §1
[20] = test system: Enterococcus faecalis; test: Antibacterial activity against Enterococcus faecalis 10-7 after 18 to 24 hrs by NCCLS method; in short: as §1
[21] = test system: Streptococcus pneumoniae; test: Antibacterial activity against Streptococcus pneumoniae 10-1 after 18 to 24 hrs by NCCLS method; in short: as §1
[22] = test system: Staphylococcus aureus; test: Antibacterial activity against methicillin-sensitive Staphylococcus aureus 10-13 after 18 to 24 hrs by NCCLS method; in short: as §1
[23] = test system: Enterococcus faecalis; test: Antibacterial activity against Enterococcus faecalis 10-5 after 18 to 24 hrs by NCCLS method; in short: as §1
[24] = test system: Pseudomonas aeruginosa; test: Antibacterial activity against Pseudomonas aeruginosa 10-12 after 18 to 24 hrs by NCCLS method; in short: as §1
[25] = test system: Staphylococcus epidermidis; test: Antibacterial activity against methicillin-resistant Staphylococcus epidermidis 10-13 after 18 to 24 hrs by NCCLS method; in short: as §2
[26] = test system: Escherichia coli; test: Antibacterial activity against extended spectrum beta-lactamases producing Escherichia coli 10-3 after 18 to 24 hrs by NCCLS method; in short: as §1
[27] = test system: Staphylococcus aureus; test: Antibacterial activity against methicillin-resistant Staphylococcus aureus 10-13 after 18 to 24 hrs by NCCLS method; in short: as §2
[28] = test system: Staphylococcus epidermidis; test: Antibacterial activity against methicillin-resistant Staphylococcus epidermidis 10-10 after 18 to 24 hrs by NCCLS method; in short: as §2
[29] = test system: Klebsiella pneumoniae; test: Antibacterial activity against extended spectrum beta-lactamases producing Klebsiella pneumoniae 10-1 after 18 to 24 hrs by NCCLS method; in short: as §1
[30] = test system: Pseudomonas aeruginosa; test: Antibacterial activity against Pseudomonas aeruginosa 10-18 after 18 to 24 hrs by NCCLS method; in short: as §1
[31] = test system: Streptococcus pneumoniae; test: Antibacterial activity against Streptococcus pneumoniae 10-6 after 18 to 24 hrs by NCCLS method; in short: as §1
[32] = test system: Escherichia coli; test: Antibacterial activity against Escherichia coli 10-3 after 18 to 24 hrs by NCCLS method; in short: as §1
[33] = test system: Mycobacterium tuberculosis; test: Antimycobacterial activity against Mycobacterium tuberculosis H37Rv ATCC 27294 by microplate alamar blue assay
In short: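 Microplate Alamar Blue fluorescence assay on strain H37Rv ATCC 27294. MIC was the lowest concentration cutting fluorescence by ≥90% against the mean of replicate bacterium-only controls.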

[34] = test system: Escherichia coli; test: Antibacterial activity against Escherichia coli 10-1 after 18 to 24 hrs by NCCLS method; in short: as §1
[35] = test system: Enterococcus faecium; test: Antibacterial activity against Enterococcus faecium 10-9 after 18 to 24 hrs by NCCLS method; in short: as §1
[36] = test system: Staphylococcus epidermidis; test: Antibacterial activity against methicillin-sensitive Staphylococcus epidermidis 10-15 after 18 to 24 hrs by NCCLS method; in short: as §2
[37] = test system: Pseudomonas aeruginosa; test: Antibacterial activity against Pseudomonas aeruginosa 10-20 after 18 to 24 hrs by NCCLS method; in short: as §1
[38] = test system: Staphylococcus aureus; test: Antibacterial activity against methicillin-sensitive Staphylococcus aureus 10-11 after 18 to 24 hrs by NCCLS method; in short: as §1

Compound	MIC [1] [µg/mL]	MIC [2] [µg/mL]	MIC [3] [µg/mL]	MIC [4] [µg/mL]	MIC [5] [µg/mL]	MIC [6] [µg/mL]	MIC [7] [µg/mL]	MIC [8] [µg/mL]	MIC [9] [µg/mL]	MIC [10] [µg/mL]	MIC [11] [µg/mL]	MIC [12] [µg/mL]	MIC [13] [µg/mL]	MIC [14] [µg/mL]	MIC [15] [µg/mL]	MIC [16] [µg/mL]	MIC [17] [µg/mL]	MIC [18] [µg/mL]	MIC [19] [µg/mL]	MIC [20] [µg/mL]	further results
O=C(O)c1cn(C2CC2)c2cc(N3CCN(Cc4ccc5c(c4)OCO5)CC3)c(F)cc2c1=O	> 128	32 (≈ 68.7 µM)	32 (≈ 68.7 µM)	16 (≈ 34.4 µM)	0.25 (≈ 0.537 µM)	16 (≈ 34.4 µM)	16 (≈ 34.4 µM)	> 128	8 (≈ 17.2 µM)	16 (≈ 34.4 µM)	2 (≈ 4.3 µM)	8 (≈ 17.2 µM)	> 128	16 (≈ 34.4 µM)	0.25 (≈ 0.537 µM)	1 (≈ 2.15 µM)	64 (≈ 137 µM)	> 128	16 (≈ 34.4 µM)	16 (≈ 34.4 µM)	MIC [21]: 8 µg/mL (≈ 17.2 µM); MIC [22]: 1 µg/mL (≈ 2.15 µM); MIC [23]: 16 µg/mL (≈ 34.4 µM); MIC [24]: 32 µg/mL (≈ 68.7 µM); MIC [25]: 16 µg/mL (≈ 34.4 µM); MIC [26]: > 128 µg/mL; MIC [27]: 64 µg/mL (≈ 137 µM); MIC [28]: 16 µg/mL (≈ 34.4 µM); MIC [29]: > 128 µg/mL; MIC [30]: 8 µg/mL (≈ 17.2 µM); MIC [31]: 16 µg/mL (≈ 34.4 µM); MIC [32]: 16 µg/mL (≈ 34.4 µM); MIC [33]: 2 µg/mL (≈ 4.3 µM); MIC [34]: > 128 µg/mL; MIC [35]: 8 µg/mL (≈ 17.2 µM); MIC [36]: 16 µg/mL (≈ 34.4 µM); MIC [37]: 16 µg/mL (≈ 34.4 µM); MIC [38]: 0.5 µg/mL (≈ 1.07 µM)
O=C(O)c1cn(C2CC2)c2cc(N3CCN(Cc4ccccc4)CC3)c(F)cc2c1=O	> 128	16 (≈ 38 µM)	64 (≈ 152 µM)	16 (≈ 38 µM)	0.25 (≈ 0.593 µM)	16 (≈ 38 µM)	16 (≈ 38 µM)	> 128	16 (≈ 38 µM)	16 (≈ 38 µM)	32 (≈ 75.9 µM)	16 (≈ 38 µM)	> 128	32 (≈ 75.9 µM)	0.25 (≈ 0.593 µM)	0.25 (≈ 0.593 µM)	> 128	> 128	16 (≈ 38 µM)	16 (≈ 38 µM)	MIC [21]: 16 µg/mL (≈ 38 µM); MIC [22]: 0.25 µg/mL (≈ 0.593 µM); MIC [23]: 16 µg/mL (≈ 38 µM); MIC [24]: 16 µg/mL (≈ 38 µM); MIC [25]: 0.5 µg/mL (≈ 1.19 µM); MIC [26]: > 128 µg/mL; MIC [27]: 64 µg/mL (≈ 152 µM); MIC [28]: 16 µg/mL (≈ 38 µM); MIC [29]: > 128 µg/mL; MIC [30]: 8 µg/mL (≈ 19 µM); MIC [31]: 16 µg/mL (≈ 38 µM); MIC [32]: 16 µg/mL (≈ 38 µM); MIC [33]: 1 µg/mL (≈ 2.37 µM); MIC [34]: > 128 µg/mL; MIC [35]: 16 µg/mL (≈ 38 µM); MIC [36]: 16 µg/mL (≈ 38 µM); MIC [37]: 16 µg/mL (≈ 38 µM); MIC [38]: 0.25 µg/mL (≈ 0.593 µM)
COc1cc(CN2CCN(c3cc4c(cc3F)c(=O)c(C(=O)O)cn4C3CC3)CC2)ccc1OCc1ccccc1	> 128	64 (≈ 115 µM)	> 128	> 128	0.5 (≈ 0.897 µM)	32 (≈ 57.4 µM)	> 128	> 128	16 (≈ 28.7 µM)	32 (≈ 57.4 µM)	1 (≈ 1.79 µM)	32 (≈ 57.4 µM)	> 128	64 (≈ 115 µM)	2 (≈ 3.59 µM)	1 (≈ 1.79 µM)	> 128	> 128	64 (≈ 115 µM)	32 (≈ 57.4 µM)	MIC [21]: 16 µg/mL (≈ 28.7 µM); MIC [22]: 2 µg/mL (≈ 3.59 µM); MIC [23]: 32 µg/mL (≈ 57.4 µM); MIC [24]: 32 µg/mL (≈ 57.4 µM); MIC [25]: 64 µg/mL (≈ 115 µM); MIC [26]: > 128 µg/mL; MIC [27]: > 128 µg/mL; MIC [28]: 128 µg/mL (≈ 230 µM); MIC [29]: > 128 µg/mL; MIC [30]: 32 µg/mL (≈ 57.4 µM); MIC [31]: 32 µg/mL (≈ 57.4 µM); MIC [32]: > 128 µg/mL; MIC [33]: 16 µg/mL (≈ 28.7 µM); MIC [34]: > 128 µg/mL; MIC [35]: 32 µg/mL (≈ 57.4 µM); MIC [36]: 32 µg/mL (≈ 57.4 µM); MIC [37]: 32 µg/mL (≈ 57.4 µM); MIC [38]: 0.5 µg/mL (≈ 0.897 µM)
COc1cc(CN2CCN(c3cc4c(cc3F)c(=O)c(C(=O)O)cn4C3CC3)CC2)cc(OC)c1	> 128	> 128	128 (≈ 266 µM)	64 (≈ 133 µM)	1 (≈ 2.08 µM)	> 128	> 128	> 128	16 (≈ 33.2 µM)	64 (≈ 133 µM)	4 (≈ 8.31 µM)	64 (≈ 133 µM)	> 128	64 (≈ 133 µM)	1 (≈ 2.08 µM)	1 (≈ 2.08 µM)	> 128	> 128	128 (≈ 266 µM)	> 128	MIC [21]: 8 µg/mL (≈ 16.6 µM); MIC [22]: 0.5 µg/mL (≈ 1.04 µM); MIC [23]: 128 µg/mL (≈ 266 µM); MIC [24]: 64 µg/mL (≈ 133 µM); MIC [25]: 128 µg/mL (≈ 266 µM); MIC [26]: > 128 µg/mL; MIC [27]: > 128 µg/mL; MIC [28]: > 128 µg/mL; MIC [29]: > 128 µg/mL; MIC [30]: 128 µg/mL (≈ 266 µM); MIC [31]: > 128 µg/mL; MIC [32]: > 128 µg/mL; MIC [33]: 2 µg/mL (≈ 4.15 µM); MIC [34]: > 128 µg/mL; MIC [35]: > 128 µg/mL; MIC [36]: 128 µg/mL (≈ 266 µM); MIC [37]: 64 µg/mL (≈ 133 µM); MIC [38]: 1 µg/mL (≈ 2.08 µM)
